Experimental findings from ChEMBL document CHEMBL4270576, “Discovery of a benzenesulfonamide-based dual inhibitor of microsomal prostaglandin E2 synthase-1 and 5-lipoxygenase that favorably modulates lipid mediator biosynthesis in inflammation” (Eur J Med Chem, 2018) are described below.

For assay [1], the target named is T1, Polyunsaturated fatty acid 5-lipoxygenase (Homo sapiens) (UniProt P09917).
T1 sequence (whole entry): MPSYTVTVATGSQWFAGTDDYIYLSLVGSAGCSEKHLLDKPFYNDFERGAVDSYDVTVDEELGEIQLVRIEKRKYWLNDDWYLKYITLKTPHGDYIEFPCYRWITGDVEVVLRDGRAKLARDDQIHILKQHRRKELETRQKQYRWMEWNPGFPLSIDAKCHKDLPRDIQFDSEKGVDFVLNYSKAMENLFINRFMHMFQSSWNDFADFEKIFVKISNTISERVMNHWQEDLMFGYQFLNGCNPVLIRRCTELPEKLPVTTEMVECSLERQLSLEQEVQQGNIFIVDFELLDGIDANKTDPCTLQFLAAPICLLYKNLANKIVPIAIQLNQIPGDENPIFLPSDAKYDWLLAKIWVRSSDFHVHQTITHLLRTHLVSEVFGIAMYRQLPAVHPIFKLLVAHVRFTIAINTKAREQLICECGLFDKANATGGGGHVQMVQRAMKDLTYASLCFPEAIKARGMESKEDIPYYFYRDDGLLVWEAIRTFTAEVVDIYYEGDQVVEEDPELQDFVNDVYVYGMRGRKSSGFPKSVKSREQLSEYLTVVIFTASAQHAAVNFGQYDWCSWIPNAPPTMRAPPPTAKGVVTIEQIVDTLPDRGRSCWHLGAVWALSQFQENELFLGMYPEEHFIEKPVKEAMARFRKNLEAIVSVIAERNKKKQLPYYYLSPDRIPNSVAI
As to the kind of experiment: Inhibition of 5-LO in human M1 macrophages derived from LPS/IFNgamma-polarized human monocyte derived macrophages assessed as effect on t-LTB4 level at 3 uM preincubated for 15 mins followed by Escherichia coli (O6:K2:H1) challenge for 90 mins by LC-MS/MS analysis. Also noted: scale not given: the % may be the effect or the level left. The procedure, abridged: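 Monocytes differentiated 6 days with GM-CSF (20 ng/ml) in RPMI/10% FCS, then polarized 48 h with LPS 100 ng/ml plus IFN-γ 20 ng/ml (M1). Cells (2 × 10^6) in PBS with 1 mM CaCl2 pre-incubated 15 min at 37 °C with 3 µM compound or 0.1% DMSO, then E. coli O6:K2:H1 (1:50) for 90 min. Methanol with deuterated standards added; SPE; UPLC-MS/MS; expressed as % of vehicle.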

For assay [2], the target named is T2, Polyunsaturated fatty acid lipoxygenase ALOX12 (Homo sapiens) (UniProt P18054).
T2 sequence (whole entry): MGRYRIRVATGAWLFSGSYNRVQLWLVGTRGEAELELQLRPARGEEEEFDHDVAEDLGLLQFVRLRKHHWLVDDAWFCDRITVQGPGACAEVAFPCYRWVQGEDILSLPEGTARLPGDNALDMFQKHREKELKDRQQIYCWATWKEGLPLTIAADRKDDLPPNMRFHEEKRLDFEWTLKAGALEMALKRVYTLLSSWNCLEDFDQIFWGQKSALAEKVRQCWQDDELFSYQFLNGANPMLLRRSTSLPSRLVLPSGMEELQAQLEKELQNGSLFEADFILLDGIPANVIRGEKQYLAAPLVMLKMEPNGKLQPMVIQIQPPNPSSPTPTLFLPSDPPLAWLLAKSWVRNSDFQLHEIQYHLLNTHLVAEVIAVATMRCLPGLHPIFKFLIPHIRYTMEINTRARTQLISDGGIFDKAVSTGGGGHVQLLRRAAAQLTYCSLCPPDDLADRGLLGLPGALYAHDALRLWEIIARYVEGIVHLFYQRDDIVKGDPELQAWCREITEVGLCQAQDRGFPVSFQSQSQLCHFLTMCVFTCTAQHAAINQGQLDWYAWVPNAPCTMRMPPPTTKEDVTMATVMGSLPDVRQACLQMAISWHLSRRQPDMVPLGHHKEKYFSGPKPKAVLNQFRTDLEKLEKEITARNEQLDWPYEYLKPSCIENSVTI
The assay is described as follows: Modulation of 12-LO-mediated 12-HEPE level in human M2 macrophages derived from IL4-polarized human monocyte derived macrophages at 3 uM preincubated for 15 mins followed by Escherichia coli (O6:K2:H1) challenge for 90 mins by LC-MS/MS analysis. In outline: (§1)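 Monocytes differentiated 6 days with M-CSF (20 ng/ml), then polarized 48 h with IL-4 20 ng/ml (M2). Cells (2 × 10^6) in PBS/1 mM CaCl2 pre-incubated 15 min at 37 °C with 3 µM compound or 0.1% DMSO, then challenged with E. coli O6:K2:H1 (1:50) for 90 min. Lipid mediators extracted by SPE with deuterated internal standards and quantified by UPLC-MS/MS as % of vehicle.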

For the next assay, the system named is Macrophage cell line. The assay is described as follows: Modulation of 4-HDHA level in human M2 macrophages derived from IL4-polarized human monocyte derived macrophages at 3 uM preincubated for 15 mins followed by Escherichia coli (O6:K2:H1) challenge for 90 mins by LC-MS/MS analysis. It counts as functional. The procedure, abridged:
as §1

Assay [3] is filed under the species Homo sapiens. The assay is described as follows: Modulation of LO-mediated 5,15-DiHETE level in human M2 macrophages derived from IL4-polarized human monocyte derived macrophages at 3 uM preincubated for 15 mins followed by Escherichia coli (O6:K2:H1) challenge for 90 mins by LC-MS/MS analysis. The procedure, abridged: as §1
The species entered for assay [4] is Homo sapiens. As to the kind of experiment: Modulation of LO-mediated PDX level in human M2 macrophages derived from IL4-polarized human monocyte derived macrophages at 3 uM preincubated for 15 mins followed by Escherichia coli (O6:K2:H1) challenge for 90 mins by LC-MS/MS analysis. In outline:
as §1

Assay [5] is filed under the species Homo sapiens. As to the kind of experiment: Modulation of LO-mediated MaR1 level in human M2 macrophages derived from IL4-polarized human monocyte derived macrophages at 3 uM preincubated for 15 mins followed by Escherichia coli (O6:K2:H1) challenge for 90 mins by LC-MS/MS analysis. The procedure, abridged: as §1
In a further assay the test system is Mus musculus. The assay is described as follows: Antiinflammatory activity in zymosan induced CD-1 mouse model of inflammation assessed as reduction in leukocyte recruitment in air pouch at 10 mg/kg, ip preincubated for 30 mins followed by zymosan challenge and measured after 4 hrs by trypan blue staining-based burker's chamber method. The format is functional, organism-based. In outline:
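Air pouch formed by s.c. injection of 2.5 mL sterile air in CD-1 mice; on day 6, 10 mg/kg i.p. (2% DMSO/saline) given 30 min before 1 ml 1% w/v zymosan into the pouch. After 4 h, exudate collected with 1 ml saline and centrifuged; leukocytes counted in Burker chamber; LTB4 in supernatant by ELISA (ng/mL). n=6 mice per group.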

Calls of active or inactive are those of the source. The rule behind the calls is not given here.

For `O=C(O)c1ccc(N(Cc2cccc(OCc3ccccc3)c2)S(=O)(=O)c2ccc(-c3ccccc3)cc2)cc1`, the Activity in assay [1] stood at 17%; in assay [2] it was 140%; in the assay on Macrophage cell line, 86%; in the assay listed under Homo sapiens [3], 122%; in the assay filed under Homo sapiens [4], 125%; in the assay listed under Homo sapiens [5], 141%. Also, the result in the assay on Mus musculus was Active.
